T/C, Tumor volume and IC50 data for 5 compounds are collected here from ChEMBL document CHEMBL1131610, “3-Deoxy-D-myo-inositol 1-phosphate, 1-phosphonate, and ether lipid analogues as inhibitors of phosphatidylinositol-3-kinase signaling and cancer cell growth” (J Med Chem, 1998).

For data set [1], the system named is Mus musculus. The data set can be described thus: In vivo antitumor activity in mice implanted subcutaneously with 10^7 HT-29 human colon adenocarcinoma cells at a dose of 50 mg/kg (qd 4-7), injected intraperitoneally and evaluated for %T/C. It counts as functional. Summed up:
(§1)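 scid mice were implanted subcutaneously with 10⁷ HT-29 human colon adenocarcinoma cells, 8 mice per group. Beginning 4 days after inoculation, each mouse got 4 daily intraperitoneal injections (days 4–7) of compound suspended in 3% EtOH, 3% Tween 20, 0.9% NaCl. Tumor volume was measured with calipers on day 10 and reported as mean with SE. T/C (%) is treated versus control volume, and significance was tested by Student's test.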

Data set [2] deals with Mus musculus. In words: In vivo antitumor activity in mice implanted with human colon adenocarcinoma cells at a dose of 50 mg/kg (qd 4-7), injected intraperitoneally and evaluated for tumor volume on day 10. It counts as functional. Conditions: route intraperitoneal; call rule not given here. An outline of the steps: as §1
The nature of data set [3]: Inhibition of bovine brain Phosphatidylinositol 3-kinase. Also on record: species or system Bos taurus.
For data set [4], the system named is Mus musculus. In words: In vivo antitumor activity in mice implanted subcutaneously with 10^7 HT-29 human colon adenocarcinoma cells at a dose of 100 mg/kg (qd 4-7), injected intraperitoneally and evaluated for %T/C. In kind it is functional. An outline of the steps: as §1
For data set [5], the system named is Mus musculus. In words: In vivo antitumor activity in mice implanted with human colon adenocarcinoma cells at a dose of 150 mg/kg (qd 4-7), injected intraperitoneally and evaluated for %T/C. It counts as functional. The settings on record: route intraperitoneal. Summed up: as §1
Data set [6] has as its system HT-29. The data set can be described thus: Inhibition of HT-29 colon carcinoma cell proliferation after continuous 7-day exposure. The settings on record: Homo sapiens, HT-29, 168 h. It counts as functional, cell-based. An outline of the steps: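 HT-29 colon carcinoma cells were grown as colonies in soft agarose with continuous 7-day drug exposure, and inhibition of colony formation was scored.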

Data set [7] concerns Mus musculus. The data set can be described thus: In vivo antitumor activity in mice implanted with human colon adenocarcinoma cells at a dose of 100 mg/kg (qd 4-7), injected intraperitoneally and evaluated for tumor volume on day 10. It counts as functional. Conditions: route intraperitoneal. Summed up: as §1
Data set [8] has as its system Mus musculus. In words: In vivo antitumor activity in mice implanted with human colon adenocarcinoma cells at a dose of 150 mg/kg (qd 4-7), injected intraperitoneally and evaluated for tumor volume on day 10. In kind it is functional. The settings on record: route intraperitoneal. Summed up: as §1
Data set [9] is described as follows: In vivo antitumor activity in mice implanted with human colon adenocarcinoma cells at a dose of 500 mg/kg (qd 4-7), injected intraperitoneally and evaluated for tumor volume on day 10; Lethal. Also on record: dose 500 mg/kg, route intraperitoneal. The settings on record: mouse, ip. In kind it is organism-based.
Data set [10] has as its system Mus musculus. In words: In vivo antitumor activity in mice implanted subcutaneously with HT-29 human colon adenocarcinoma cells at a dose of 250 mg/kg (qd 4-7), injected intraperitoneally and evaluated for %T/C. It counts as functional. An outline of the steps: as §1
For data set [11], the system named is Mus musculus. In words: In vivo antitumor activity in mice implanted with human colon adenocarcinoma cells at a dose of 250 mg/kg (qd 4-7), injected intraperitoneally and evaluated for tumor volume on day 10. Conditions: route intraperitoneal. It counts as functional. An outline of the steps:
as §1

Data set [12] is described as follows: Inhibition of bovine brain Phosphatidylinositol 3-kinase (inactive). Details: species or system Bos taurus.
In data set [13] the test system is Phosphoinositide specific phospholipase C (Bos taurus). In words: In vitro inhibitory activity against bovine Phosphoinositide specific phospholipase C (PI-PLC); N/A= not active, with <20% inhibition at 100 uM.

As to `CCCCCCCCCCCCCCCCCCOC[C@H](COP(=O)(O)O[C@H]1[C@@H](O)[C@@H](O)[C@H](O)C[C@H]1O)OC`, the T/C in data set [1] stood at 103.7%; in [4] it was 118%; in [5], 33.3%. Further, the Tumor volume in data set [2] came out at 0.28 cm*3; in data set [7] it was 0.32 cm*3; in [8] it was 0.09 cm*3. The values for the IC50 in data set [3] and in [6] were 2.5 µM and 2.1 µM, respectively.

In the case of `CCCCCCCCCCCCCCCC(=O)OC[C@H](COP(=O)(O)O[C@H]1[C@@H](O)[C@@H](O)[C@H](O)C[C@H]1O)OC(=O)CCCCCCCCCCCCCCC`, the figures for the IC50 in [3] and in data set [6] were more than 250 µM and 35 µM, respectively. Besides, the values for the Tumor volume entry in data set [9] and in data set [11] were “Lethal” and 0.3 cm*3, respectively. In [10], the T/C is recorded as 111.1%.

For the compound `CCCCCCCCCCCCCCCC(=O)OC[C@H](CCP(=O)(O)O[C@H]1[C@@H](O)[C@@H](O)[C@H](O)C[C@H]1O)OC(=O)CCCCCCCCCCCCCCC`, the values for the IC50 entry in data set [12], in [13] and in data set [6] were “Not Active”, “Not Active” and 10 µM, respectively.

With `CCCCCCCCCCCCCCCC(=O)OC[C@H](COP(=O)(O)O[C@@H]1[C@H](O)[C@@H](F)[C@@H](O)[C@H](O)[C@@H]1O)OC(=O)CCCCCCCCCCCCCCC`, the concentration for half-maximal inhibition (IC50) was 30 µM in data set [3] and 37 µM in data set [6].

As for `CCCCCCCCCCCCCCCCCCOC[C@H](CCP(=O)(O)O[C@H]1[C@@H](O)[C@@H](O)[C@H](O)C[C@H]1O)OC`, the IC50 was determined as 5.3 µM in data set [3] and 45 µM in [6].

One may read the T/C as the result in the treated group divided by that in the control group, in per cent. One may read the IC50 as the concentration that inhibits the measured activity by half. Read a low IC50 as higher potency.
